Measurements taken from ChEMBL document CHEMBL5696442, “Discovery of type II inhibitors of TGFβ-activated kinase 1 (TAK1) and mitogen-activated protein kinase kinase kinase kinase 2 (MAP4K2)” (J Med Chem, 2015).

Key:
[1] = target: Mitogen-activated protein kinase kinase kinase kinase 4 (Homo sapiens, UniProt O95819); test: Inhibition of ZC1 Lys2 labeling site in human Huh-7 cell lysate at 1 uM by KiNativ Profiling analysis relative to control; type: subcellular
[2] = target: Mitogen-activated protein kinase 14 (Homo sapiens, UniProt Q16539); test: Inhibition of p38 alpha in human A-375 cells at 0.5 uM by KiNativ Profiling analysis relative to control; type: cell-based
Chain of Mitogen-activated protein kinase 14 (Q16539 whole entry): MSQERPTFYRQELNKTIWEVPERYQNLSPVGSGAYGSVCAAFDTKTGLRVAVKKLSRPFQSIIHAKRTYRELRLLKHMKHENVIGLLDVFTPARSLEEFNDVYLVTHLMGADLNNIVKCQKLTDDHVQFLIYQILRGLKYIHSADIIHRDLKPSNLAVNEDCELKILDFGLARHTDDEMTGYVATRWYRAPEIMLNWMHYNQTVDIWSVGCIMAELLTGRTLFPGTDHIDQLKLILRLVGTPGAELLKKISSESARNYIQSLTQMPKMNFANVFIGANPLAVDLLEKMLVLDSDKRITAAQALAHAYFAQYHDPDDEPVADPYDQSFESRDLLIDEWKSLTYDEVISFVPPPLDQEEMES

[3] = target: Ephrin type-A receptor 2 (Homo sapiens, UniProt P29317); test: Inhibition of EphA2 (unknown origin) ACT labeling site by KiNativ Profiling analysis
Chain of Ephrin type-A receptor 2 (P29317 whole entry): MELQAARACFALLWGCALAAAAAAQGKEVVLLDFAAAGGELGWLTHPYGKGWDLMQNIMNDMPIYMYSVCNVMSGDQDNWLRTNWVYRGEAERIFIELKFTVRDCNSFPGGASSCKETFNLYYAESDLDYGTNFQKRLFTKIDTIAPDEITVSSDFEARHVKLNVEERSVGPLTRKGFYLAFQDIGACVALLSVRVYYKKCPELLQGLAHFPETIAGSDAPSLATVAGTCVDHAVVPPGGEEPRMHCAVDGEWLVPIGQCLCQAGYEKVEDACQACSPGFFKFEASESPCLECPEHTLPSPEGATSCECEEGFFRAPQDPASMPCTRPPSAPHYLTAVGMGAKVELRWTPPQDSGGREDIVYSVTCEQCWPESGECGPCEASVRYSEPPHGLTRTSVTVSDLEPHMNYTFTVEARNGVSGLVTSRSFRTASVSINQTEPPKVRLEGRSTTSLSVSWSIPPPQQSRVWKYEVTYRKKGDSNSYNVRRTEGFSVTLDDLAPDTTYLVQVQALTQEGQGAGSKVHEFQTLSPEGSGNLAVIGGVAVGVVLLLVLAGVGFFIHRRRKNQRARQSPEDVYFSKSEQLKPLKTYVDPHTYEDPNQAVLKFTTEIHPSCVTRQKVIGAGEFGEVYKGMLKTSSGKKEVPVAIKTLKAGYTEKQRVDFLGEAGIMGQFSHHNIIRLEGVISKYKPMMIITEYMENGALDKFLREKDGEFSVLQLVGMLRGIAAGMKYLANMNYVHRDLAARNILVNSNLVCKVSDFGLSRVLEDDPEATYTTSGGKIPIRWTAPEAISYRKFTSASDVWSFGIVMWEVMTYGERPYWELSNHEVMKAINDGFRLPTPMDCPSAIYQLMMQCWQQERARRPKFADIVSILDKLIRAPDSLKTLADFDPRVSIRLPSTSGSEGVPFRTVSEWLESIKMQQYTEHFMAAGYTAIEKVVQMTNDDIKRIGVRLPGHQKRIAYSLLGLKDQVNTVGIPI

[4] = target: Tyrosine-protein kinase Fer (Homo sapiens, UniProt P16591); test: Inhibition of FER Lys1 labeling site harbouring DKTSVAVKTCKEDLPQELK in human A-375 cells at 5 uM by KiNativ Profiling analysis relative to control; type: cell-based
Chain of Tyrosine-protein kinase Fer (P16591 whole entry, looked up): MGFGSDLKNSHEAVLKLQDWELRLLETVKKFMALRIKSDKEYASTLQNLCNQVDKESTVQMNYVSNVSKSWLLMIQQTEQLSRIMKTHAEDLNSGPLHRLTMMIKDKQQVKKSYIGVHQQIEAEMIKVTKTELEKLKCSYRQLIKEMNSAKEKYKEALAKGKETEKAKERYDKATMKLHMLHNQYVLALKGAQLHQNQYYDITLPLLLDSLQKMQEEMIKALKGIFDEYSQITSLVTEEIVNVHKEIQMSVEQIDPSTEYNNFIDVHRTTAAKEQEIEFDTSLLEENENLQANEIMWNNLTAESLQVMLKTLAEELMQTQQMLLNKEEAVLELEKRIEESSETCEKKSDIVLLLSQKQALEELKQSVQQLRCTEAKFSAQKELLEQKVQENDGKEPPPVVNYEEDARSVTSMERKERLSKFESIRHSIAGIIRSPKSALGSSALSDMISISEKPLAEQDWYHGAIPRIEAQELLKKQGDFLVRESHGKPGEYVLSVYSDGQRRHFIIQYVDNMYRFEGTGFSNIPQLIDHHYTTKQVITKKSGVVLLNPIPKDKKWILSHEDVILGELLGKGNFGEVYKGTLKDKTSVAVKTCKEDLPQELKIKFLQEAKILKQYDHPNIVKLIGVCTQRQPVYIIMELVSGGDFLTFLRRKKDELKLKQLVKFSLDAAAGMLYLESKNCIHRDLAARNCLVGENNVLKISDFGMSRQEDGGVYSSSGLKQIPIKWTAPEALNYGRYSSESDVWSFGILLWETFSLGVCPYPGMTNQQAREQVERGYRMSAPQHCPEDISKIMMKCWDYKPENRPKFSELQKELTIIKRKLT

[5] = target: Serine/threonine-protein kinase 26 (Homo sapiens) (UniProt Q9P289); test: Inhibition of MST4 ACT labeling site in human A-375 cells at 5 uM by KiNativ Profiling analysis relative to control; type: cell-based
Chain of Serine/threonine-protein kinase 26 (Homo sapiens) (Q9P289 2-416 limits assumed): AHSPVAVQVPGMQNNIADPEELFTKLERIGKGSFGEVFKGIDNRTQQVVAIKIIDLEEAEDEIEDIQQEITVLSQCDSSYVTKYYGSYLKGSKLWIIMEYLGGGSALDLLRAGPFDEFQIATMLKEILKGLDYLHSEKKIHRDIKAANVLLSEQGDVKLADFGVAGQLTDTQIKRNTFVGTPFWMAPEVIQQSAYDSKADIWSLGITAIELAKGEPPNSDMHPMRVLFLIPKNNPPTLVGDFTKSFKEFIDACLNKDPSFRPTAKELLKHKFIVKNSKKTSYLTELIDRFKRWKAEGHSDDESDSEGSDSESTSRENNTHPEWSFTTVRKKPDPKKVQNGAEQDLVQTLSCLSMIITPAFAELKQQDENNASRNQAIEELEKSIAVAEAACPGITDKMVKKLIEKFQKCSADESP

[6] = target: Serine/threonine-protein kinase 26 (Homo sapiens) (UniProt Q9P289); test: Inhibition of MST4 Lys2 labeling site in human A-375 cells at 5 uM by KiNativ Profiling analysis relative to control; type: cell-based
[7] = target: Protein kinase C beta type (Homo sapiens) (UniProt P05771); test: Inhibition of PKCb Lys2 labeling site in human A-375 cells at 5 uM by KiNativ Profiling analysis relative to control; type: cell-based
[8] = target: Serine/threonine-protein kinase SIK3 (Homo sapiens) (UniProt Q9Y2K2); test: Inhibition of QSK Lys2 labeling site in human A-375 cells at 5 uM by KiNativ Profiling analysis relative to control; type: cell-based
[9] = target: Ribosomal protein S6 kinase alpha-3 (Homo sapiens) (UniProt P51812); test: Inhibition of RSK2 domain2 Protein Kinase Domain in human A-375 cells at 5 uM by KiNativ Profiling analysis relative to control; type: cell-based
Outline: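 Live A375 melanoma cells treated with compound at 5 or 0.5 μM, then lysed. Lysate kinases were labeled with a lysine-reactive ATP or ADP-biotin probe. Inhibition was read as protection of labeling sites from the probe.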

[10] = target: Focal adhesion kinase 1 (Homo sapiens) (UniProt Q05397); test: Inhibition of FAK Lys1 labeling site in human A-375 cells at 0.5 uM by KiNativ Profiling analysis relative to control; type: cell-based
Chain of Focal adhesion kinase 1 (Homo sapiens) (Q05397 2-1052 limits assumed): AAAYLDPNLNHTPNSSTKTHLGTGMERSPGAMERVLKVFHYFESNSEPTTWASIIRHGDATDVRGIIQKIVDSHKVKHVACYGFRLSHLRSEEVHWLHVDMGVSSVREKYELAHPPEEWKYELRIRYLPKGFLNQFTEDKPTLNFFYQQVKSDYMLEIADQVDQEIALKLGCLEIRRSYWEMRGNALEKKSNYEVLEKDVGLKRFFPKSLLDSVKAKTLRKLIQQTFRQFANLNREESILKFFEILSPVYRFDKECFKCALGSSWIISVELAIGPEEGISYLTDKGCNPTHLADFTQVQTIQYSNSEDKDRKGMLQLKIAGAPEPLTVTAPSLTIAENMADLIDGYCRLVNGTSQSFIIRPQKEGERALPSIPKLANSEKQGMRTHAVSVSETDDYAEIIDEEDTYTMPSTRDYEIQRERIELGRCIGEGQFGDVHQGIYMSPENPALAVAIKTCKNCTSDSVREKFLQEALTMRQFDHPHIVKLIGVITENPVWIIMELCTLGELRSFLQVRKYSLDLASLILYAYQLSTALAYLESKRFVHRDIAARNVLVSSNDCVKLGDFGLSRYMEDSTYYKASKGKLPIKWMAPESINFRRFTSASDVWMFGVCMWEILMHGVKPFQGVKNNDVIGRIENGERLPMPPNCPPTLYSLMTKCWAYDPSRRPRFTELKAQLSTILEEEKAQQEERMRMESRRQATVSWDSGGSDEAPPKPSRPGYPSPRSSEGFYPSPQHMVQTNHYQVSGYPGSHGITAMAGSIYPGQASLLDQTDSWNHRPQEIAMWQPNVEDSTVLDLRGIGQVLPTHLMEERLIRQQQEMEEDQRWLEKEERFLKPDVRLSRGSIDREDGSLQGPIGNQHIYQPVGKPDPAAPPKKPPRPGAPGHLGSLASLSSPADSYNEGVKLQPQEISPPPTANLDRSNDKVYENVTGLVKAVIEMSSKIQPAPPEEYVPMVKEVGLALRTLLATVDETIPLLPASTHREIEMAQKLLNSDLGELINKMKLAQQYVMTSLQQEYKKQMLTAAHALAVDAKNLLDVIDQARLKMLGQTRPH
Outline: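 Live A375 melanoma cells were treated with compound at 5 or 0.5 μM, then lysed. Lysates were labeled with a lysine-reactive ATP or ADP-biotin probe. Read-out was the compound's protection of kinase labeling sites from probe labeling (KiNativ).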

[11] = target: Serine/threonine-protein kinase/endoribonuclease IRE1 (Homo sapiens) (UniProt O75460); test: Inhibition of IRE1 Lys2 labeling site in human A-375 cells at 0.5 uM by KiNativ Profiling analysis relative to control; type: cell-based
[12] = target: Serine/threonine-protein kinase 10 (Homo sapiens) (UniProt O94804); test: Inhibition of LOK Lys1 labeling site harbouring ETGALAAAKVIETK in human A-375 cells at 0.5 uM by KiNativ Profiling analysis relative to control; type: cell-based
[13] = target: Serine/threonine-protein kinase 25 (Homo sapiens) (UniProt O00506); test: Inhibition of YSK1 ACT labeling site in human A-375 cells at 0.5 uM by KiNativ Profiling analysis relative to control; type: cell-based
Chain of Serine/threonine-protein kinase 25 (Homo sapiens) (O00506 whole entry, looked up): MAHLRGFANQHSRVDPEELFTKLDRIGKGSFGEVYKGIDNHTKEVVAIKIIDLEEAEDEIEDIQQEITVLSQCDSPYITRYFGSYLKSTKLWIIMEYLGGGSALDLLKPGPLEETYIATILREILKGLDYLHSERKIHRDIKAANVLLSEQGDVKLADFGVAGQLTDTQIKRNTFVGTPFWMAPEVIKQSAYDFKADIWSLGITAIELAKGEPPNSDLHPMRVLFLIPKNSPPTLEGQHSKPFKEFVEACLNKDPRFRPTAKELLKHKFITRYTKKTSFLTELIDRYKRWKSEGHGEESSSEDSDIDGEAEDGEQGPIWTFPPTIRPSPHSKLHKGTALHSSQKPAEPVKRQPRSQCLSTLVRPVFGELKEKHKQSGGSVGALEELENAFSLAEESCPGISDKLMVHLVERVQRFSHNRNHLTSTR

[14] = target: T1, Mitogen-activated protein kinase 13 (Homo sapiens) (UniProt O15264); test: Inhibition of p38 delta Lys2 labeling site in human A-375 cells at 0.5 uM by KiNativ Profiling analysis relative to control; type: cell-based
T1 sequence (whole entry): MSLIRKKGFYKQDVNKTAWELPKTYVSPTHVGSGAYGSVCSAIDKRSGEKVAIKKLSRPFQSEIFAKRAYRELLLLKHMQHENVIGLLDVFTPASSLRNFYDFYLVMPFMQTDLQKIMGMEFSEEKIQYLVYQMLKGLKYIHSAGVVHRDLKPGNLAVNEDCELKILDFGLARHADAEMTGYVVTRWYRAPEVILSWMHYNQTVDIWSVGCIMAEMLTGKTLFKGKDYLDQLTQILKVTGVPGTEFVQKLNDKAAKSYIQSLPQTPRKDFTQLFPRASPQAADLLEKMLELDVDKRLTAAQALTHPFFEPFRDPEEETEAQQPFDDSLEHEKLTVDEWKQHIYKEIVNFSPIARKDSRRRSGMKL

[15] = target: Cyclin-dependent kinase 8 (Homo sapiens) (UniProt P49336); test: Inhibition of CDK8 Lys2 labeling site in human A-375 cells at 0.05 uM by KiNativ Profiling analysis relative to control; type: cell-based
Chain of Cyclin-dependent kinase 8 (Homo sapiens) (P49336 whole entry): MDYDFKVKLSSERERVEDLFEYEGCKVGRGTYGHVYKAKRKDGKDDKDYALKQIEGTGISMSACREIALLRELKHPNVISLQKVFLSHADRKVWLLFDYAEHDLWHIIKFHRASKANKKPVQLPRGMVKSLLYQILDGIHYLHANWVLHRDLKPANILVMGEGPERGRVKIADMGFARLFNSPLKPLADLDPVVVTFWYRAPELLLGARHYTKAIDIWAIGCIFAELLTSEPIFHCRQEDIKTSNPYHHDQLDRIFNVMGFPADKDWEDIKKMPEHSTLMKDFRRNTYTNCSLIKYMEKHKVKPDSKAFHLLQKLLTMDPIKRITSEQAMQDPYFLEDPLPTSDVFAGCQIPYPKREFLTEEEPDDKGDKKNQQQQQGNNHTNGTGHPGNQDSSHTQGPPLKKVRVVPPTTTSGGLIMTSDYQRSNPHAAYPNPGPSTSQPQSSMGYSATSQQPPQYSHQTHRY

[16] = target: Mitogen-activated protein kinase 10 (Homo sapiens, UniProt P53779); test: Inhibition of JNK3 Lys2 labeling site in human A-375 cells at 0.05 uM by KiNativ Profiling analysis relative to control; type: cell-based
Chain of Mitogen-activated protein kinase 10 (P53779 whole entry): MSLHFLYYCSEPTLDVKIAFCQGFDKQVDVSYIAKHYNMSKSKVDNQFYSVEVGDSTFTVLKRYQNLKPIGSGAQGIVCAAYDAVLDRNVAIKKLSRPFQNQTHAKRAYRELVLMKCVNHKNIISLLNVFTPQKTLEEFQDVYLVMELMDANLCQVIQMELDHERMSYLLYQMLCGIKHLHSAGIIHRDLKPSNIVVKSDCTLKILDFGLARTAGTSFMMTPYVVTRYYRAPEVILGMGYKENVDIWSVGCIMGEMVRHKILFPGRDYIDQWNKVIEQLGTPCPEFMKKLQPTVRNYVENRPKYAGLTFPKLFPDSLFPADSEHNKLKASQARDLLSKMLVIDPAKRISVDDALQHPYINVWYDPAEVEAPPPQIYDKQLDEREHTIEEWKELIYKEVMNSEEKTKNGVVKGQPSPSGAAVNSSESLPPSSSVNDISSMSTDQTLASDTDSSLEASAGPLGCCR

[17] = target: T2, Mitogen-activated protein kinase kinase kinase 3 (Homo sapiens) (UniProt Q99759); test: Inhibition of MAP3K3 Lys1 labeling site in human A-375 cells at 0.05 uM by KiNativ Profiling analysis relative to control; type: cell-based
T2 sequence (whole entry): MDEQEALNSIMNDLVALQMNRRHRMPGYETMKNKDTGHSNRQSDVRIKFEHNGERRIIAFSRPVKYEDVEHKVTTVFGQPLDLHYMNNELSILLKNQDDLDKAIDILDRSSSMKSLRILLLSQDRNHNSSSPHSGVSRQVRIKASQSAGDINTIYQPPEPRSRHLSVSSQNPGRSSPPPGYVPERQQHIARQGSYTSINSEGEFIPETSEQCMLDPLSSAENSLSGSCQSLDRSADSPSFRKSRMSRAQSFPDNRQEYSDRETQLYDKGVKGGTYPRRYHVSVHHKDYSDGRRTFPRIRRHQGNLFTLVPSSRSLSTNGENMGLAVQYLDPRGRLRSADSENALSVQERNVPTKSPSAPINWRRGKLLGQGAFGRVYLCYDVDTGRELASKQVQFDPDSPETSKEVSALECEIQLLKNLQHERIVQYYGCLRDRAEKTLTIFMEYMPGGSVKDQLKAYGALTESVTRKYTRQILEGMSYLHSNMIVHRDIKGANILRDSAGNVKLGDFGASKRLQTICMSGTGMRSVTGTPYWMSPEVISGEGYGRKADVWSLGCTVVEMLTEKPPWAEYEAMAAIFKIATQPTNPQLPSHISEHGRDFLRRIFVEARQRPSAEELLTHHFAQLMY

[18] = target: Cyclin-dependent kinase 11B (Homo sapiens) (UniProt P21127); test: Inhibition of PITSLRE Lys2 labeling site in human A-375 cells at 0.05 uM by KiNativ Profiling analysis relative to control; type: cell-based
[19] = target: RAF proto-oncogene serine/threonine-protein kinase (Homo sapiens, UniProt P04049); test: Inhibition of RAF1 Lys2 labeling site in human A-375 cells at 0.05 uM by KiNativ Profiling analysis relative to control; type: cell-based
[20] = target: Serine/threonine-protein kinase WNK1 (Homo sapiens) (UniProt Q9H4A3); test: Inhibition of Wnk1 Lys2 labeling site in human A-375 cells at 0.05 uM by KiNativ Profiling analysis relative to control; type: cell-based

CNc1cc(Oc2cc(C(=O)Nc3cc(-n4cnc(C)c4)cc(C(F)(F)F)c3)ccc2C)ncn1
inhibition [1]: 24.1%

CNc1cc(Oc2cc(C(=O)Nc3cc(N4CCN(C)CC4)cc(C(F)(F)F)c3)ccc2C)ncn1
inhibition [1]: 2.7%

CCN1CCN(Cc2ccc(NC(=O)c3ccc(C)c(Oc4ccnc5[nH]ccc45)c3)cc2C(F)(F)F)CC1
inhibition [2]: 51.9%
IC50 [3]: 773 nM
inhibition [4]: 98.1%
inhibition [5]: 35.1%
inhibition [6]: 15.4%
inhibition [7]: 51%
inhibition [8]: 29.6%
inhibition [9]: 0.4%
inhibition [10]: 9.3%
inhibition [11]: 4.5%
inhibition [12]: 71.7%
inhibition [13]: 31.3%
inhibition [14]: 86.2%
inhibition [15]: 32.1%
inhibition [16]: 50.3%
inhibition [17]: 16.7%
inhibition [18]: -4.6%
inhibition [19]: 69.8%
inhibition [20]: -3.5%

CCN1CCN(Cc2ccc(NC(=O)c3ccc(C)c(/C=C/c4cnc5[nH]ccc5c4OC)c3)cc2C(F)(F)F)CC1
inhibition [2]: 69.2%
IC50 [3]: 77 nM
inhibition [4]: 80.3%
inhibition [5]: 13.7%
inhibition [6]: 20.9%
inhibition [7]: 50.2%
inhibition [8]: 28.6%
inhibition [9]: 33.3%
inhibition [10]: -2%
inhibition [11]: -9.6%
inhibition [12]: 60.7%
inhibition [13]: 18.3%
inhibition [14]: 25.2%
inhibition [15]: -9.4%
inhibition [16]: 23.9%
inhibition [17]: 31%
inhibition [18]: -3.9%
inhibition [19]: 63.7%
inhibition [20]: 7.1%
